Assay [1] relates to KB. Description: Cytotoxicity against human KB cells assessed as cell viability at 10 uM after 48 hrs by MTS assay. It counts as functional. To be noted: read-out: Activity. Summed up: (§1)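 KB (P-gp-negative) and KBV20C (P-gp-expressing) cells were grown in RPMI 1640 with 10% FBS and 1% penicillin/streptomycin. KBV20C cells were maintained with 20 nM vincristine. Cells were exposed to each compound at 10 µM for 48 h. Viability (%) was read by MTS. Values are means ± standard deviation of three experiments.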
(Tetrazolium assays rely on reduction of a dye to a coloured formazan, in cell work by metabolically active cells.)

The nature of assay [2]: Cytotoxicity against multidrug resistant P-gp expressing human KBV20C cells assessed as cell viability at 10 uM after 48 hrs by MTS assay. As to conditions: read-out: Activity. It counts as functional. Summed up:
as §1

Assay [3] is described as follows: Cytotoxicity against multidrug resistant P-gp expressing human KBV20C cells assessed as cell viability in presence of vincristine by MTS assay. It counts as functional, cell-based.
Assay [4] in a line: Cytotoxicity against multidrug resistant P-gp expressing human KBV20C cells assessed as cell viability in presence of paclitaxel by MTS assay. It counts as functional, cell-based.
The subject of the next assay is KBV20C. In words: Inhibition of Pgp in multidrug resistant human KBV20C cells assessed as increase in intracellular accumulation of Rh123. Type of assay: cell-based. In outline: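 They were then incubated a further 3 h with Rh123 and washed with PBS. Mean intracellular Rh123 fluorescence was measured by flow cytometry and expressed relative to control. Values are means ± SD of three independent experiments, compared by Student's t-test.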

In assay [5] the test system is KB. In words: Cytotoxicity against human KB cells assessed as cell viability after 48 hrs by MTS assay. Type of assay: functional, cell-based.
The nature of assay [6]: Cytotoxicity against multidrug resistant P-gp expressing human KBV20C cells assessed as cell viability after 48 hrs by MTS assay. Type of assay: functional, cell-based.

Molecules are shown by their SMILES. Activity calls are given as the source filed them. No cut-off for these calls is given here.

In the case of `COc1cc(/C=C/C(=O)c2cccc(NC(=O)C(C)C)c2)ccc1O`, the viability at 10 µM worked out at 67.5% in the assay on KB [1] and 67.7% in assay [2]. Besides, the IC50 (commonly the midpoint of a concentration-inhibition curve) in assay [3] turned out to be 2920 nM; in assay [4], 240 nM.

As for `CCOC(=O)C(=O)Nc1cccc(C(=O)/C=C/c2ccc(O)c(OC)c2)c1`, the viability at 10 µM in the assay on KB [1] worked out at 84.7%; in assay [2] it was 103%. For the same compound, the concentration for half-maximal inhibition (IC50) in assay [3] turned out to be 3310 nM; in assay [4], 1090 nM.

Regarding `COc1cc(/C=C/C(=O)c2cccc(NC(=O)c3cc(Cl)cc(Cl)c3)c2)ccc1O`, the values for the viability at 10 µM (in the assay on KB [1]; in assay [2]) were 68.7% and 70.3%, respectively. Also, the IC50 in assay [3] worked out at 410 nM; in assay [4] it was 22 nM. Moreover, the result with KBV20C was Active.

On to `COc1cc(/C=C/C(=O)c2cccc(NC(=O)c3ccccc3)c2)ccc1O`, for which the viability at 10 µM in the assay with KB [1] was 89.5%; in assay [2], 85.5%. The IC50 in assay [3] was 3820 nM; in assay [4] it was 420 nM.

As to `COc1cc(/C=C/C(=O)c2cccc(NC(=O)c3ccco3)c2)ccc1O`, the viability at 10 µM was 60.2% in the assay with KB [1] and 77.6% in assay [2]. In addition, the 50% inhibitory concentration (IC50) amounted to 1440 nM in assay [3] and 210 nM in assay [4].

With `COc1cc(/C=C/C(=O)c2cccc(NC(=O)c3ccc(Cl)c(Cl)c3)c2)ccc1O`, the viability at 10 µM in the assay with KB [1] was 78.3%; in assay [2], 72.6%. Further, the results for the IC50 in assay [3] and in assay [4] were 850 nM and 26 nM, respectively. In the assay with KBV20C, the outcome was Active.

Turning to `COc1cc(/C=C/C(=O)c2cccc(NC(=O)c3c(Cl)cccc3Cl)c2)ccc1O`, the viability at 10 µM in the assay on KB [1] was determined as 93.7%; in assay [2], 75.3%. Besides, the IC50 stood at 1230 nM in assay [3] and 100 nM in assay [4].

With `COc1cc(/C=C/C(=O)c2cccc(N)c2)ccc1O`, the viability at 10 µM in the assay on KB [1] came to 97.6%; in assay [2], 99.4%. In addition, the IC50 in assay [3] turned out to be 1260 nM; in assay [4], 830 nM.

Regarding `COc1cc(/C=C/C(=O)c2cccc(NC(C)=O)c2)ccc1O`, the viability at 10 µM in the assay on KB [1] came to 98.2%; in assay [2], 92.4%. Besides, the figures for the IC50 in assay [3] and in assay [4] were 1260 nM and 720 nM, respectively.

Regarding `COc1cc(/C=C/C(=O)c2cccc(NC(=O)c3cccs3)c2)ccc1O`, the figures for the viability at 10 µM (in the assay on KB [1]; in assay [2]) were 74.7% and 83.6%, respectively. In addition, the figures for the concentration for half-maximal inhibition (IC50) in assay [3] and in assay [4] were 1410 nM and 180 nM, respectively.

Take `CC(=O)O[C@H]1C(=O)[C@@]2(C)[C@H]([C@H](OC(=O)c3ccccc3)[C@]3(O)C[C@H](OC(=O)[C@H](O)[C@@H](NC(=O)c4ccccc4)c4ccccc4)C(C)=C1C3(C)C)[C@]1(OC(C)=O)CO[C@@H]1C[C@@H]2O` [PACLITAXEL]: the concentration for half-maximal inhibition (IC50) was 4.2 nM in the assay with KB [5] and 1440 nM in assay [6].

Turning to `COc1cc(/C=C/C(=O)CC(=O)/C=C/c2ccc(O)c(OC)c2)ccc1O` [CURCUMIN], the viability at 10 µM with KB [1] amounted to 89.2%; in assay [2], 93.1%. Moreover, the IC50 in assay [3] came to 820 nM; in assay [4], 420 nM.

`CCCC(=O)Nc1cccc(C(=O)/C=C/c2ccc(O)c(OC)c2)c1`: the viability at 10 µM stood at 77.1% in the assay on KB [1] and 80.8% in assay [2]. Moreover, the IC50 was 2890 nM in assay [3] and 210 nM in assay [4].

Take `COC(=O)CC(=O)Nc1cccc(C(=O)/C=C/c2ccc(O)c(OC)c2)c1`: the figures for the viability at 10 µM (in the assay on KB [1]; in assay [2]) were 72.9% and 106%, respectively. Moreover, the figures for the IC50 in assay [3] and in assay [4] were 3810 nM and 320 nM, respectively.

As to `COc1cc(/C=C/C(=O)c2cccc(NC(=O)c3ccc(Cl)cc3Cl)c2)ccc1O`, the values for the viability at 10 µM (in the assay with KB [1]; in assay [2]) were 98.3% and 94.6%, respectively. Moreover, the IC50 in assay [3] is 720 nM; in assay [4] it was 45 nM.

Consider `COc1cc(/C=C/C(=O)c2cccc(NC(=O)c3ccc(Cl)cc3)c2)ccc1O`, for which the figures for the viability at 10 µM (with KB [1]; in assay [2]) were 95.7% and 96.6%, respectively. The IC50 in assay [3] came to 480 nM; in assay [4], 63 nM. Also, the result with KBV20C was Active.

As to `CC[C@]1(O)C[C@H]2CN(CCc3c([nH]c4ccccc34)[C@@](C(=O)OC)(c3cc4c(cc3OC)N(C=O)[C@H]3[C@@](O)(C(=O)OC)[C@H](OC(C)=O)[C@]5(CC)C=CCN6CC[C@]43[C@@H]65)C2)C1` [VINCRISTINE], the IC50 worked out at 7.9 nM with KB [5] and 5720 nM in assay [6].

As to `COc1ccc(CCN(C)CCC[C@](C#N)(c2ccc(OC)c(OC)c2)C(C)C)cc1OC`, in the assay on KBV20C, the outcome was Active.

The values are drawn from ChEMBL document CHEMBL1142402, “Synthesis of curcumin mimics with multidrug resistance reversal activities” (Bioorg Med Chem, 2008).
